From ChEMBL document CHEMBL2176871, “Development of ligands at γ-aminobutyrric acid type A (GABAA) receptor subtype as new agents for pain relief” (Bioorg Med Chem, 2011)
Activity calls are given as the source filed them.

What was measured:
Bos taurus = species on record: Bos taurus; assay: Displacement of [3H]Ro151788 from GABA(A)/BzR in bovine cerebral cortex membrane at 10 uM; type: cell membranes
Procedure, shortened: (§1)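 Bovine cerebral cortex membranes in 50 mM Tris-citrate pH 7.4; [3H]flumazenil displacement. Compounds first tested at a fixed 10 µM; Ki determined only when inhibition exceeded 80%, using at least six concentrations. Five experiments run in triplicate; IC50 obtained by iterative curve fitting and converted to Ki with the Cheng–Prusoff equation.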

[1] = Displacement of [3H]Ro151788 from GABA(A)/BzR in bovine cerebral cortex membrane; type: cell membranes, Bos taurus; procedure, shortened: as §1
Mus musculus [2] = assay: Antihyperalgesic activity Swiss albino mouse […] assessed as licking latency time at 30 mg/kg, po after 60 mins by hot plate test (reference value: 16.9 +/- 0.8 secs); type: functional
Procedure, shortened: (§2)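 Hot plate at 52.5 ± 0.1 °C in non-diabetic male Swiss mice. Latency to licking of fore or hind paws was timed before dosing and every 15 min up to 60 min after oral dosing. Mice with pretest latencies below 12 s or above 18 s were excluded. Cut-off was 45 s.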

Rattus norvegicus [3] = assay: Toxicity in Sprague-Dawley rat mononeuropathy pain model assessed as effect on contralateral paw pressure at 10 mg/kg, po after 45 mins by paw pressure test; type: organism-based; design: dose 10 mg/kg, route oral; conditions: in vivo, 0.75 h
Procedure, shortened: (§3)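 Same sciatic-ligation rat model, 14 days after surgery. Threshold measured on the non-operated contralateral hind paw by analgesimeter at 32 g/s; first-struggle endpoint; 250 g cut-off; pretest rats outside 40–75 g rejected. Compound given po in 10 ml/kg; readings at 15, 30 and 45 min.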

Rattus norvegicus [4] = assay: Antinociceptive activity in Sprague-Dawley rat mononeuropathy pain model assessed as increase in injured paw pressure at 30 mg/kg, po after 15 mins by paw pressure test relative to non-treated control; type: functional
Procedure, shortened: (§4)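 Chronic constriction injury: loose ligatures placed on the common sciatic nerve under chloral hydrate; contralateral sham dissection. Tested 14 days after surgery. Paw pressure applied at 32 g/s; threshold taken as the force causing the first struggle; cut-off 250 g; pretest outliers (<40 g or >75 g) excluded. Oral dosing in 10 ml/kg; read at 15, 30 and 45 min; compared with a CMC-treated group.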

Mus musculus [5] = assay: Antihyperalgesic activity against streptozotocin-induced hyperalgesia in Swiss albino mouse […] assessed as licking latency time at 30 mg/kg, po after 60 mins by hot plate test (reference value: 9.3 +/- 0.7 secs); type: functional
Rattus norvegicus [6] = assay: Antinociceptive activity in Sprague-Dawley rat mononeuropathy pain model assessed as increase in injured paw pressure at 30 mg/kg, po after 45 mins by paw pressure test relative to non-treated control; type: functional; procedure, shortened: as §4
Mus musculus [7] = assay: Antihyperalgesic activity against streptozotocin-induced hyperalgesia in Swiss albino mouse […] assessed as licking latency time at 30 mg/kg, po after 45 mins by hot plate test (reference value: 9.3 +/- 0.7 secs); type: functional
Mus musculus [8] = assay: Anticonvulsant activity in Swiss albino mouse […] assessed as protection against intraperitoneally administered pentylenetetrazol-induced seizures at 30 mg/kg, po after 30 mins; type: functional
Procedure, shortened: (§5)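 Male Swiss albino mice. Compounds given po and PTZ 90 mg/kg injected 30 min later; PTZ was dissolved in 0.9% NaCl saline. Clonic generalized convulsions were recorded over 30 min. Each value is the mean of 10 mice. The methods give the PTZ route as s.c. and the table footnote gives it as ip.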

Rattus norvegicus [9] = assay: Toxicity in Sprague-Dawley rat mononeuropathy pain model assessed as effect on contralateral paw pressure at 30 mg/kg, po after 30 mins by paw pressure test; type: organism-based; design: dose 30 mg/kg, route oral; conditions: in vivo, 0.5 h; procedure, shortened: as §3
Rattus norvegicus [10] = assay: Antinociceptive activity in Sprague-Dawley rat mononeuropathy pain model assessed as increase in injured paw pressure at 10 mg/kg, po after 15 mins by paw pressure test relative to non-treated control; type: functional; procedure, shortened: as §4
Rattus norvegicus [11] = assay: Antinociceptive activity in Sprague-Dawley rat mononeuropathy pain model assessed as increase in injured paw pressure at 10 mg/kg, po after 45 mins by paw pressure test relative to non-treated control; type: functional; procedure, shortened: as §4
Mus musculus [12] = assay: Antihyperalgesic activity Swiss albino mouse […] assessed as licking latency time at 30 mg/kg, po after 30 mins by hot plate test (reference value: 16.9 +/- 0.8 secs); type: functional; procedure, shortened: as §2
Mus musculus [13] = assay: Antihyperalgesic activity Swiss albino mouse […] assessed as licking latency time at 30 mg/kg, po after 45 mins by hot plate test (reference value: 16.9 +/- 0.8 secs); type: functional; procedure, shortened: as §2
Mus musculus [14] = assay: Antihyperalgesic activity Swiss albino mouse […] assessed as licking latency time at 30 mg/kg, po after 15 mins by hot plate test (reference value: 16.9 +/- 0.8 secs); type: functional; procedure, shortened: as §2
Mus musculus [15] = assay: Anxiolytic-like activity in Swiss albino mouse at 30 mg/kg, po after 30 mins by light/dark box test; type: functional, organism-based; design: dose 30 mg/kg
Procedure, shortened: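 Male Swiss mice tested in a two-compartment light/dark box. Transfers between compartments and time spent in the lit side recorded. Compound given po 30 min before testing, in 10 ml/kg; flumazenil given i.p. for antagonism; 8 mice per group.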

Rattus norvegicus [16] = assay: Toxicity in Sprague-Dawley rat mononeuropathy pain model assessed as effect on contralateral paw pressure at 10 mg/kg, po after 15 mins by paw pressure test; type: organism-based; design: dose 10 mg/kg, route oral; conditions: in vivo, 0.25 h; procedure, shortened: as §3
Rattus norvegicus [17] = assay: Antinociceptive activity in Sprague-Dawley rat mononeuropathy pain model assessed as increase in injured paw pressure at 30 mg/kg, po after 30 mins by paw pressure test relative to non-treated control; type: functional; procedure, shortened: as §4
Rattus norvegicus [18] = assay: Antinociceptive activity in Sprague-Dawley rat mononeuropathy pain model assessed as increase in injured paw pressure at 10 mg/kg, po after 30 mins by paw pressure test relative to non-treated control; type: functional; procedure, shortened: as §4
Mus musculus [19] = assay: Antihyperalgesic activity against streptozotocin-induced hyperalgesia in Swiss albino mouse […] assessed as licking latency time at 30 mg/kg, po after 30 mins by hot plate test (reference value: 9.3 +/- 0.7 secs); type: functional
Rattus norvegicus [20] = assay: Toxicity in Sprague-Dawley rat mononeuropathy pain model assessed as effect on contralateral paw pressure at 30 mg/kg, po after 45 mins by paw pressure test; type: organism-based; design: dose 30 mg/kg, route oral; conditions: in vivo, 0.75 h; procedure, shortened: as §3
Rattus norvegicus [21] = assay: Toxicity in Sprague-Dawley rat mononeuropathy pain model assessed as effect on contralateral paw pressure at 10 mg/kg, po after 30 mins by paw pressure test; type: organism-based; design: dose 10 mg/kg, route oral; conditions: in vivo, 0.5 h; procedure, shortened: as §3
Mus musculus [22] = assay: Analgesic activity in Swiss albino mouse abdominal constriction model assessed as decrease in number of acetic acid-induced writhing at 30 to 60 mg/kg, po after 30 mins; type: functional, organism-based; conditions: Abdomen
Procedure, shortened: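 Male Swiss albino mice (23–30 g). Compounds given po in 1% CMC vehicle 30 min before the test. Acetic acid 0.6% injected i.p. at 10 ml/kg. Stretching movements were counted for 10 min, starting 5 min after the acetic acid injection. 8–15 mice per group.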

Mus musculus [23] = assay: Antihyperalgesic activity against streptozotocin-induced hyperalgesia in Swiss albino mouse […] assessed as licking latency time at 30 mg/kg, po after 15 mins by hot plate test (reference value: 9.3 +/- 0.7 secs); type: functional
Rattus norvegicus [24] = assay: Toxicity in Sprague-Dawley rat mononeuropathy pain model assessed as effect on contralateral paw pressure at 30 mg/kg, po after 15 mins by paw pressure test; type: organism-based; design: dose 30 mg/kg, route oral; conditions: in vivo, 0.25 h; procedure, shortened: as §3
Mus musculus [25] = assay: Anticonvulsant activity in Swiss albino mouse […] assessed as protection against intraperitoneally administered pentylenetetrazol-induced seizures at 10 mg/kg, po after 30 mins; type: functional; procedure, shortened: as §5
Mus musculus [26] = assay: Antihyperalgesic activity against streptozotocin-induced hyperalgesia in Swiss albino mouse […] assessed as licking latency time at 30 mg/kg, po after 45 mins by hot plate test (reference value: 8.8 +/- 0.7 secs); type: functional
Mus musculus [27] = assay: Antihyperalgesic activity Swiss albino mouse […] assessed as licking latency time at 30 mg/kg, po after 30 mins by hot plate test (reference value: 16.6 +/- 0.8 secs); type: functional; procedure, shortened: as §2
Mus musculus [28] = assay: Antihyperalgesic activity against streptozotocin-induced hyperalgesia in Swiss albino mouse […] assessed as licking latency time at 30 mg/kg, po after 30 mins by hot plate test (reference value: 8.8 +/- 0.7 secs); type: functional
Mus musculus [29] = assay: Antihyperalgesic activity against streptozotocin-induced hyperalgesia in Swiss albino mouse […] assessed as licking latency time at 30 mg/kg, po after 15 mins by hot plate test (reference value: 8.8 +/- 0.7 secs); type: functional
Mus musculus [30] = assay: Antihyperalgesic activity against streptozotocin-induced hyperalgesia in Swiss albino mouse […] assessed as licking latency time at 30 mg/kg, po after 60 mins by hot plate test (reference value: 8.8 +/- 0.7 secs); type: functional
Mus musculus [31] = assay: Antihyperalgesic activity Swiss albino mouse […] assessed as licking latency time at 30 mg/kg, po after 15 mins by hot plate test (reference value: 16.6 +/- 0.8 secs); type: functional; procedure, shortened: as §2
Mus musculus [32] = assay: Antihyperalgesic activity Swiss albino mouse […] assessed as licking latency time at 30 mg/kg, po after 45 mins by hot plate test (reference value: 16.6 +/- 0.8 secs); type: functional; procedure, shortened: as §2
Mus musculus [33] = assay: Antihyperalgesic activity Swiss albino mouse […] assessed as licking latency time at 30 mg/kg, po after 60 mins by hot plate test (reference value: 16.6 +/- 0.8 secs); type: functional; procedure, shortened: as §2

Row | SMILES | inhibition (Bos taurus) [%] | Ki [1] [nM] | Activity (Rattus norvegicus [4]) [g] | Activity (Rattus norvegicus [6]) [g] | Activity (Rattus norvegicus [9]) [g] | Activity (Rattus norvegicus [17]) [g] | Activity (Rattus norvegicus [20]) [g] | Activity (Rattus norvegicus [24]) [g] | further results
1 | Cc1cnn2c1nnc1ccc(OCc3ccccc3)cc12 | > 80 | 1.6 | – | – | – | – | – | – | –
2 | [O-][n+]1nc2c(I)cnn2c2cc(Cl)ccc21 | – | 22.8 | – | – | – | – | – | – | –
3 | Cc1cnn2c1nnc1ccc(NCc3ccccc3)cc12 | > 80 | 2.78 | – | – | – | – | – | – | –
4 | CC(COc1ccc2c(c1)n1ncc(I)c1n[n+]2[O-])c1ccccc1 (racemic) | > 80 | – | 43.4 | 39 | 61.7 | 40.8 | 59.2 | 58.8 | Time (Mus musculus [2]): 18.2 s; Activity (Rattus norvegicus [3]): 57.9 g; Time (Mus musculus [5]): 18.1 s; Time (Mus musculus [7]): 17.8 s; Activity (Mus musculus [8]): 0%; Activity (Rattus norvegicus [10]): 42.5 g; Activity (Rattus norvegicus [11]): 37.2 g; Time (Mus musculus [12]): 16.8 s; Time (Mus musculus [13]): 17.7 s; Time (Mus musculus [14]): 17.2 s; Activity (Mus musculus [15]): Active; Activity (Rattus norvegicus [16]): 59.8 g; Activity (Rattus norvegicus [18]): 43.5 g; Time (Mus musculus [19]): 17.5 s; Activity (Rattus norvegicus [21]): 63.5 g; Activity (Mus musculus [22]): inactive; Time (Mus musculus [23]): 16.4 s
5 | CN(Cc1ccccc1)c1ccc2c(c1)n1ncc(I)c1n[n+]2[O-] | > 80 | 1.02 | 29.2 | 28.5 | 62.8 | 26.5 | 60.8 | 61.7 | Activity (Mus musculus [25]): 10%; Time (Mus musculus [26]): 10.4 s; Time (Mus musculus [27]): 16.8 s; Time (Mus musculus [28]): 11.8 s; Time (Mus musculus [29]): 10.1 s; Time (Mus musculus [30]): 11.1 s; Time (Mus musculus [31]): 17.3 s; Time (Mus musculus [32]): 18.3 s; Activity (Mus musculus [15]): Active; Time (Mus musculus [33]): 17.9 s; Activity (Mus musculus [22]): inactive
6 | Cc1cnn2c1n[n+]([O-])c1ccc(OCC(C)c3ccccc3)cc12 (racemic) | > 80 | 361 | – | – | – | – | – | – | –
7 | COc1ccccc1CNc1ccc2c(c1)n1ncc(I)c1n[n+]2[O-] | > 80 | 0.138 | – | – | – | – | – | – | –
8 | O=C(OCc1cccs1)c1cnn2c1n[n+]([O-])c1ccc(Cl)cc12 | – | 6.8 | 33.6 | 32.8 | 57.8 | 35.2 | 60.9 | 59.3 | –
9 | Ic1cnn2c1nnc1ccc(NCc3ccccc3)cc12 | > 80 | 0.71 | – | – | – | – | – | – | –
